From ChEMBL document CHEMBL4602675, “The Marine Natural Product Manzamine A Inhibits Cervical Cancer by Targeting the SIX1 Protein” (J Nat Prod, 2020)
The source made the active and inactive calls. No cut-off for these calls is given here.

What was measured:
HeLa [1] = assay: Cell cycle arrest in human HeLa cells assessed as accumulation at G2/M phase at 4 uM after 24 hrs by propidium iodide staining based flow cytometric analysis (reference value: 16.4%); format: functional
Outline: (§1)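 Cells in DMEM/10% FBS at 37 °C, 5% CO2 were given 4 μM for 24, 48 or 72 h, with DMSO as control. After trypsinization they were fixed in chilled 70% ethanol on ice for 30 min, treated with RNase A (1 mg/mL) for 30 min at room temperature, and stained with PI (20 μg/mL). At least 10 000 events were read by flow cytometry to give sub-G1, G0/G1, S and G2/M fractions; mean ± SEM.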

[2] = target: Protein E6 (Human papillomavirus 16) (UniProt P03126); assay: Inhibition of Human papillomavirus type16 derived E6 in human SiHa cells assessed as increase in p53 protein expression at 2 to 4 uM after 48 hrs by Western blot analysis; format: cell-based
Outline: (§2)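 Cells were seeded at 1 × 10^6 per 100 mm dish and treated next day with 2 or 4 μM for 48 h. They were trypsinised, PBS-washed and lysed in RIPA with protease inhibitors. Equal protein was run on SDS-PAGE and transferred to PVDF. Primary antibodies were used at 1:500, with BSA 3% for blocking and antibodies for CK2α, Rb and pRb, otherwise 5% milk in TBST. HRP secondary at 1:2000, chemiluminescence detection.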

C-33-A [3] = assay: Cell cycle arrest in human C33A cells assessed as accumulation at G0/G1 phase at 4 uM after 72 hrs by propidium iodide staining based flow cytometric analysis (reference value: 60%); format: functional; outline: as §1
C-33-A [4] = assay: Induction of apoptosis in human C33A cells assessed as viable cells at 4 uM after 48 hrs by Annexin V-FITC/PI double staining based flow cytometric analysis (reference value: 82.8%); format: functional; conditions: read-out: Activity
HeLa [5] = assay: Antiproliferative activity against human HeLa cells assessed as reduction in cell viability after 24 hrs by CellTiter-Glo assay; format: functional, cell-based
Outline: (§3)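 ATP-based luminescent viability readout. Cells were grown in DMEM with 10% FBS, 2 mM L-glutamine and penicillin-streptomycin at 37 °C, 5% CO2. 2 × 10^4 cells/well were seeded, then exposed the next day to 0–40 μM for 24, 48 or 72 h. % viability = 100 × treated/control. IC50 was fitted from a sigmoid dose-response curve. Run at least three times in quadruplicate; mean ± SEM.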

SiHa [6] = assay: Cell cycle arrest in human SiHa cells assessed as accumulation at G2/M phase at 4 uM after 72 hrs by propidium iodide staining based flow cytometric analysis (reference value: 18%); format: functional
Outline: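 Cells in DMEM with 10% FBS, 2 mM L-glutamine, pen-strep, 37 °C, 5% CO2; seeded and left overnight, then treated at 4 μM with DMSO as control. Harvested by trypsin at 24, 48 or 72 h, fixed in chilled 70% ethanol 30 min on ice, RNase A (1 mg/mL) 30 min at room temperature, PI (20 μg/mL). Flow cytometry, ≥10 000 events, G0/G1, S, G2/M fractions; mean ± SEM.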

HeLa [7] = assay: Cell cycle arrest in human HeLa cells assessed as accumulation at G0/G1 phase at 4 uM after 48 hrs by propidium iodide staining based flow cytometric analysis (reference value: 69.6%); format: functional; outline: as §1
Ca-Ski [8] = assay: Induction of apoptosis in human CaSki cells assessed as viable cells at 4 uM after 24 hrs by Annexin V-FITC/PI double staining based flow cytometric analysis (reference value: 84%); format: functional; conditions: read-out: Activity
C-33-A [9] = assay: Cell cycle arrest in human C33A cells assessed as accumulation at G0/G1 phase at 4 uM after 24 hrs by propidium iodide staining based flow cytometric analysis (reference value: 58.4%); format: functional; outline: as §1
SiHa [10] = assay: Cell cycle arrest in human SiHa cells assessed as accumulation at G0/G1 phase at 4 uM after 72 hrs by propidium iodide staining based flow cytometric analysis (reference value: 72.8%); format: functional; outline: as §1
HeLa [11] = assay: Antiproliferative activity against human HeLa cells assessed as reduction in cell viability after 72 hrs by CellTiter-Glo assay; format: functional, cell-based; outline: as §3
C-33-A [12] = assay: Cell cycle arrest in human C33A cells assessed as accumulation at G0/G1 phase at 4 uM after 48 hrs by propidium iodide staining based flow cytometric analysis (reference value: 54.6%); format: functional; outline: as §1
Ca-Ski [13] = assay: Cell cycle arrest in human CaSki cells assessed as accumulation at G2/M phase at 4 uM after 24 hrs by propidium iodide staining based flow cytometric analysis (reference value: 27.4%); format: functional; outline: as §1
Ca-Ski [14] = assay: Induction of apoptosis in human CaSki cells assessed as early apoptotic cells at 4 uM after 24 hrs by Annexin V-FITC/PI double staining based flow cytometric analysis (reference value: 12.2%); format: functional
HeLa [15] = assay: Induction of apoptosis in human HeLa cells assessed as late apoptotic cells at 4 uM after 48 hrs by Annexin V-FITC/PI double staining based flow cytometric analysis (reference value: 4.4%); format: functional
HeLa [16] = assay: Cell cycle arrest in human HeLa cells assessed as accumulation at Sub G1 phase at 4 uM after 48 hrs by propidium iodide staining based flow cytometric analysis (reference value: 2.1%); format: functional; outline: as §1
[17] = target: Protein E6 (human papillomavirus 18) (UniProt P06463); assay: Inhibition of Human papillomavirus type18 derived E6 in human HeLa cells assessed as increase in p21 protein expression at 2 to 4 uM after 48 hrs by Western blot analysis; format: cell-based; outline: as §2
Ca-Ski [18] = assay: Induction of apoptosis in human CaSki cells assessed as apoptotic cells at 4 uM after 48 hrs by Annexin V-FITC/PI double staining based flow cytometric analysis (reference value: […]); format: functional
SiHa [19] = assay: Induction of apoptosis in human SiHa cells assessed as late apoptotic cells at 4 uM after 48 hrs by Annexin V-FITC/PI double staining based flow cytometric analysis (reference value: 2.3%); format: functional
Keratinocyte = assay: Cytotoxicity against human Keratinocytes assessed as reduction in cell viability 2 to 4 uM incubated up to 72 hrs by CellTiter-Glo assay; format: cell-based
SiHa [20] = assay: Cell cycle arrest in human SiHa cells assessed as accumulation at G2/M phase at 4 uM after 24 hrs by propidium iodide staining based flow cytometric analysis (reference value: 17%); format: functional; outline: as §1
SiHa [21] = assay: Induction of apoptosis in human SiHa cells assessed as early apoptotic cells at 4 uM after 24 hrs by Annexin V-FITC/PI double staining based flow cytometric analysis (reference value: 5.4%); format: functional

Sequence of Protein E6 (Human papillomavirus 16) (P03126 whole entry): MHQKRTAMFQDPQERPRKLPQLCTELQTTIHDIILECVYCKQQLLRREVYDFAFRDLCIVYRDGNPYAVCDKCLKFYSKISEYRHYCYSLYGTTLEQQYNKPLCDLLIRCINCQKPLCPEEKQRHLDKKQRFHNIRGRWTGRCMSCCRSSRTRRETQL
Sequence of Protein E6 (human papillomavirus 18) (P06463 whole entry): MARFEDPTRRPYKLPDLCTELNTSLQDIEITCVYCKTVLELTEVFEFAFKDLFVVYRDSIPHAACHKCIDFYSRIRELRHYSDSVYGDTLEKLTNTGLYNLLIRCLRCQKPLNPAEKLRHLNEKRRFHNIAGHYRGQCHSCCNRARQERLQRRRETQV

## O[C@]12C=C(c3nccc4c3[nH]c3ccccc34)[C@@H]3CCN(CCCC/C=C\CC1)C[C@@]31C[C@@H]3/C=C\CCCCN3[C@H]12 [MANZAMINE A]
HeLa [1]
  Activity: 13.8%
[2]
  inhibition: Active
C-33-A [3]
  Activity: 34.2%
C-33-A [4]
  viability at 4 µM: 63.6%
HeLa [5]
  IC50: 11.8 µM
SiHa [6]
  Activity: 12.7%
HeLa [7]
  Activity: 63.9%
Ca-Ski [8]
  viability at 4 µM: 81.4%
C-33-A [9]
  Activity: 58.5%
SiHa [10]
  Activity: 78.6%
HeLa [11]
  IC50: 5.3 µM
C-33-A [12]
  Activity: 44.2%
Ca-Ski [13]
  Activity: 15.2%
Ca-Ski [14]
  Activity: 16.9%
HeLa [15]
  Activity: 14.1%
HeLa [16]
  Activity: 5.1%
[17]
  inhibition: inactive
Ca-Ski [18]
  Activity: 23.2%
SiHa [19]
  Activity: 4.2%
Keratinocyte
  Activity: Non-Toxic
SiHa [20]
  Activity: 9.2%
SiHa [21]
  Activity: 13.7%
